This is an account of results in ChEMBL document CHEMBL1126834, “Chemistry, binding affinities, and behavioral properties of a new class of "antineophobic" mitochondrial DBI receptor complex (mDRC) ligands” (J Med Chem, 1993).

Several values for one entry are separate records, joined by “and”; a condition that tells them apart may be missing. Equal values may be shown once.

One experiment deals with Cannabinoid receptor 1 (Rattus norvegicus, UniProt P20272). Description: Inhibitory activity, measured by displacement [3H]CP-55940 from cannabinoid receptor (CB1) in rat brain. In kind it is tissue-based.
Sequence of Cannabinoid receptor 1 (P20272 whole entry): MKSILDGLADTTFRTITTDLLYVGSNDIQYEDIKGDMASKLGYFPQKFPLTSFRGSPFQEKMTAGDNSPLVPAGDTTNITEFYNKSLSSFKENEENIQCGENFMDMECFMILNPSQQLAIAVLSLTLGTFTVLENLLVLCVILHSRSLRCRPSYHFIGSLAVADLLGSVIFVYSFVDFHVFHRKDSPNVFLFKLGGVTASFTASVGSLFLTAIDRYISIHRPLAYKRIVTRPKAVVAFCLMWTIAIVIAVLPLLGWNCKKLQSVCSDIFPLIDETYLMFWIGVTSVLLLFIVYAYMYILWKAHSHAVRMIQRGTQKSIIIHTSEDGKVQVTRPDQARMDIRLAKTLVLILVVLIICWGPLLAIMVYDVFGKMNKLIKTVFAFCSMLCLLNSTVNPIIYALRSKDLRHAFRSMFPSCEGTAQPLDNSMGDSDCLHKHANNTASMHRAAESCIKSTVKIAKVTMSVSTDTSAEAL
Experiment [1] is described as follows: Inhibitory activity at GABA B receptor, measured by the ability to displace [3H]baclofen from GABA B receptor in rat brain. In kind it is tissue-based.
The target of experiment [2] is GABA-A receptor; anion channel. Description: Inhibitory activity at GABA A receptor, measured by the ability to displace [35S]TBPS from GABA A receptor in rat brain. In kind it is tissue-based.
Experiment [3] has as its target GABA-A receptor; anion channel. Description: Inhibitory activity at GABA A receptor, measured by the ability to displace [3H]GABA from GABA A receptor in rat brain. In kind it is tissue-based.
For experiment [4], the target named is GABA-A receptor; anion channel. Description: Inhibitory activity at GABA A receptor, measured by the ability to displace [3H]flumazenil from GABA A receptor in rat brain. In kind it is tissue-based.
Experiment [5] concerns the target GABA-A receptor; anion channel. The experiment can be described thus: Inhibitory activity at GABA A receptor, measured by the ability to displace [3H]zolpidem from GABA A receptor in rat brain. In kind it is tissue-based.
Experiment [6] deals with Rattus norvegicus. Description: Tested for antineophobic activity using the elevated plus maze test administered at 55 umol/kg perorally in rats. In kind it is functional.
Experiment [7] deals with T1, Gastrin/cholecystokinin type B receptor (Rattus norvegicus, UniProt P30553).
T1 sequence (P30553 whole entry): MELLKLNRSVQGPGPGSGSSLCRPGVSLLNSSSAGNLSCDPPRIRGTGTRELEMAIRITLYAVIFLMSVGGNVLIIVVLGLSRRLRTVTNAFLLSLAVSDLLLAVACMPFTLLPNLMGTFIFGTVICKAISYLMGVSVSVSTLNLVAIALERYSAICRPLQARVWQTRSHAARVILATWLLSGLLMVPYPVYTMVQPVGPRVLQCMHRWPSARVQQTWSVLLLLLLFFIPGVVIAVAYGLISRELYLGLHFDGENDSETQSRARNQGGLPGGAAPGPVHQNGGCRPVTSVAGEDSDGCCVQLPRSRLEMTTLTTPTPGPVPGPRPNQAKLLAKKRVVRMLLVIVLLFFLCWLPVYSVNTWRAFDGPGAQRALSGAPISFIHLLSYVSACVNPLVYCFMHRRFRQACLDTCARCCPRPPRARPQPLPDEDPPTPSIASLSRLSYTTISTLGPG
The experiment can be described thus: Inhibitory activity by measuring its ability to displace [3H]L-365260 from cholecystokinin receptor in rat brain. In kind it is tissue-based.

In experiment [8] the target is Adrenergic receptor alpha. Description: Inhibitory activity by measuring its ability to displace [3H]WB-4101 from alpha-adrenergic receptor in rat brain. In kind it is tissue-based.
The target in experiment [9] is Adrenergic receptor alpha. Description: Inhibitory activity by measuring its ability to displace [3H]clonidine from alpha-adrenergic receptor in rat brain. In kind it is tissue-based.
A further experiment has as its target Adrenergic receptor beta (Rattus norvegicus, UniProt P18090+P10608+P26255). Description: Inhibitory activity by measuring its ability to displace [125I]pindolol from beta-adrenergic receptor in rat brain. In kind it is tissue-based.
Experiment [10] can be described thus: Inhibitory activity by measuring its ability to displace [3H]glycine from glycine receptor in rat brain. In kind it is tissue-based.
A further experiment has as its target Glutamate NMDA receptor. The experiment can be described thus: Inhibitory activity by measuring its ability to displace [3H]-MK-801 from glutamate(NMDA) receptor in rat brain. In kind it is tissue-based.
The nature of experiment [11]: Tested for inhibitory activity by measuring its ability to displace [3H]AMPA from glutamate (non-NMDA) receptor in rat brain. In kind it is tissue-based.
Experiment [12] in a line: Inhibitory activity by measuring its ability to displace [3H]spiperone from dopamine or serotonin 5-HT-1 receptors in rat brain. In kind it is tissue-based.
In a further experiment the target is Translocator protein (Rattus norvegicus, UniProt P16257). The experiment can be described thus: Binding affinity against mitochondrial DBI complex (peripheral benzodiazepine receptor) using primary cultures of glial cells. In short, it runs like this:
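Glia from cerebella of 8-day-old Sprague–Dawley rat pups, trypsin-dissociated and grown 14 days (~95% astroglia). Cells lysed in 50 mM Hepes pH 7.4, 4 μg protein per tube. Incubated with [3H]4'-chlorodiazepam and competitor for 90 min at 4 °C, then filtered. Nonspecific binding defined with 10 μM 4'-chlorodiazepam. Triplicate competition curves; IC50 by nonlinear regression, converted to Ki (Bylund–Yamamura).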

Experiment [13] deals with Rattus norvegicus. Description: Tested for antineophobic activity administered at 225 umol/kg perorally in adrenalectomized/castrated rats. In kind it is functional. In short, it runs like this: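 Rats of 175–200 g were adrenalectomized and castrated 3 days before the elevated plus maze. Drug was suspended in 1% DMSO/H2O and given by oral gavage 1 h before the test. […] was scored; n = 10 rats, mean ± SEM.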

The subject of experiment [14] is Rattus norvegicus. The experiment can be described thus: Tested for antineophobic activity using the elevated plus maze test administered at 57 umol/kg perorally in rats. In kind it is functional.
In experiment [15] the test system is Rattus norvegicus. Description: Tested for antineophobic activity using the elevated plus maze test administered at 51 umol/kg perorally in rats. In kind it is functional.
Experiment [16] has as its target T2, Opioid receptor (Rattus norvegicus, UniProt P33533+P34975+P33535). Description: Inhibition of [3H]naxolone binding to opiate receptors in rat brain. In kind it is tissue-based.
The target in experiment [17] is Serotonin 2 (5-HT2) receptor (Rattus norvegicus). The experiment can be described thus: Inhibitory activity by measuring its ability to displace [3H]ketanserin from serotonin receptor in rat brain.
Experiment [18] concerns the target Sigma receptor (Rattus norvegicus). The experiment can be described thus: Tested for inhibitory activity by measuring its ability to displace [3H]3-PPP from sigma receptor in rat brain.
Experiment [19] addresses T2, Opioid receptor. Description: Displacement of [3H]naxolone from opiate receptor of rat brain.

Sequence of Translocator protein (P16257 whole entry, looked up): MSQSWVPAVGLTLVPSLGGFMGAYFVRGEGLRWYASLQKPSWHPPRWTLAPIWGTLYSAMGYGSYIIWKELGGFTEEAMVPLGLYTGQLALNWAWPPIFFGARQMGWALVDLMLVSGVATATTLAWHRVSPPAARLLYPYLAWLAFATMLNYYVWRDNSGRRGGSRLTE

Regarding `CCCCCCN(CCCCCC)C(=O)Cc1c(-c2ccccc2)[nH]c2ccc(Cl)cc12`, the IC50 (on Cannabinoid receptor 1; in experiment [1]; in experiment [2]; in [3]; in [4]; in experiment [5]) was > 1000 nM each time. Moreover, the IC50 (in experiment [7]; in [8]; in experiment [9]; at Adrenergic receptor beta; in experiment [10]; on Glutamate NMDA receptor) was > 1000 nM in each case. Besides, the IC50 in experiment [11] and in [12] was > 1000 nM in each case. Besides, in the experiment with Rattus norvegicus [6], the No. of entries came out at 2.3. Besides, in the experiment with Rattus norvegicus [6], the Time came out at 4.3%. Moreover, the affinity at Translocator protein, expressed as Ki, was 4.1 nM.
Consider `CCCCCCN(CCCCCC)C(=O)Cc1c(-c2ccc(F)cc2)[nH]c2ccccc12`, for which the IC50 (at Cannabinoid receptor 1; in experiment [1]; in [2]; in experiment [3]; in experiment [4]; in experiment [5]) was > 1000 nM in each case. Moreover, the IC50 (in experiment [7]; in experiment [8]; in experiment [9]; on Adrenergic receptor beta; in experiment [10]; at Glutamate NMDA receptor) was > 1000 nM each time. Also, the IC50 in experiment [11] and in [12] was > 1000 nM in each case. For the same compound, the No. of entries with Rattus norvegicus [13] is 4.9 and 5.5; in the experiment with Rattus norvegicus [14] it was 2.1. The Time spent in the experiment with Rattus norvegicus [13] is 22 s and 25 s. Further, the Time in the experiment on Rattus norvegicus [14] is 4.5%. Also, the Ki at Translocator protein came to 4.4 nM.
On to `CCCCCCN(CCCCCC)C(=O)Cc1c(-c2ccc(Cl)cc2)[nH]c2ccc(Cl)cc12`, for which the IC50 (at Cannabinoid receptor 1; in experiment [1]; in [2]; in experiment [3]; in experiment [4]; in experiment [5]) was > 1000 nM in each case. For the same compound, the IC50 (in experiment [7]; in experiment [8]; in experiment [9]; on Adrenergic receptor beta; in [10]; on Glutamate NMDA receptor) was > 1000 nM each time. Also, the IC50 (in experiment [11]; in [12]; at Opioid receptor [16]; in [17]; in [18]) was > 1000 nM each time. In addition, the No. of entries in the experiment with Rattus norvegicus [15] is on record as 2.3. Further, in the experiment with Rattus norvegicus [15], the Time is listed as 5.3%. Moreover, the Ki on Translocator protein came to 3.6 nM.
On to `CCCN(CCC)C(=O)Cc1c(-c2ccc(F)cc2)[nH]c2ccccc12`, for which the IC50 (on Cannabinoid receptor 1; in experiment [1]; in experiment [2]; in experiment [3]; in experiment [4]; in [5]) was > 1000 nM each time. For the same compound, the IC50 (in experiment [7]; in experiment [8]; in experiment [9]; at Adrenergic receptor beta; in experiment [10]; on Glutamate NMDA receptor) was > 1000 nM each time. In addition, the IC50 (in experiment [11]; in experiment [12]; at Opioid receptor [19]; in experiment [17]; in experiment [18]) was > 1000 nM each time. At Translocator protein, this compound displayed a Ki of 100 nM.

In general, IC50 refers to the midpoint of a concentration-inhibition curve. A higher IC50 goes with weaker potency. The Ki is the equilibrium dissociation constant of an inhibitor or competing ligand from its target.
